{"source": "ChEMBL document CHEMBL3616459", "about": "“Antimicrobial peptides with potential for biofilm eradication: synthesis and structure activity relationship studies of battacin peptides” (J Med Chem, 2015)", "key": {"[1]": {"test_system": "Erwinia amylovora", "experiment": "Antimicrobial activity against Erwinia amylovora 1501 after 24 hrs by spectrophotometry", "type": "functional", "conditions": "Erwinia amylovora, 1501, 24 h", "outline": "(§1)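 Broth microdilution in Luria broth. Overnight culture from a single colony, grown at 28 °C (Ea1501, Psa) or 37 °C (E. coli, S. aureus), adjusted to OD600 0.6. Peptide dissolved in LB with 0.5% acetic acid as a dilution series; 50 μL peptide plus 50 μL culture per well, triplicates.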"}, "[2]": {"test_system": "Erwinia amylovora", "experiment": "Antimicrobial activity against streptomycin-resistant Erwinia amylovora after 24 hrs by spectrophotometry", "type": "functional", "outline": "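Broth microdilution in Luria broth; overnight culture grown at 28 °C, adjusted to OD600 0.6, mixed 1:1 with a dilution series of peptide prepared in LB containing 0.5% acetic acid. Three replicates per concentration.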"}, "[3]": {"test_system": "Escherichia coli", "experiment": "Antimicrobial activity against Escherichia coli after 24 hrs by spectrophotometry", "type": "functional", "outline": "as §1"}, "[4]": {"test_system": "Staphylococcus aureus", "experiment": "Ratio of gentamycin MIC to compound MIC for Staphylococcus aureus after 24 hrs by spectrophotometry", "type": "functional"}, "[5]": {"test_system": "Erwinia amylovora", "experiment": "Bactericidal activity against Erwinia amylovora 1501 by time-kill assay", "type": "functional, organism-based", "outline": "(§2)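 Time-kill assay. Overnight culture diluted in LB to mid-log phase, 10^5–10^8 CFU/mL; 100 μL added to 10 mL peptide in LB at 1×, 2×, 4× and 20× MIC. Incubated with shaking at 100 rpm, at 28 °C (Ea1501, Psa) or 37 °C (E. coli, P. aeruginosa, S. aureus). Samples at 0, 0.5, 1, 3, 6, 9 and 24 h serially diluted in 0.9% saline and plated; colonies counted after 24 h. Run in duplicate. Bactericidal means ≥2-log10 CFU/mL drop versus the no-antibiotic control.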"}, "[6]": {"test_system": "Pseudomonas syringae", "experiment": "Bactericidal activity against Pseudomonas syringae pv. actinidiae 16027 by time-kill assay", "type": "functional, organism-based", "outline": "as §2"}, "[7]": {"test_system": "Pseudomonas aeruginosa", "experiment": "Bactericidal activity against Pseudomonas aeruginosa by time-kill assay", "type": "functional, organism-based", "outline": "as §2"}, "[8]": {"test_system": "Escherichia coli", "experiment": "Bactericidal activity against Escherichia coli assessed as reduction in bacterial count at 20 times MIC up to 3 hrs by time-kill assay relative to control", "type": "functional", "outline": "as §2"}, "[9]": {"test_system": "Erwinia amylovora", "experiment": "Bactericidal activity against Erwinia amylovora 1501 at 2 to 20 times MIC up to 6 hrs by time-kill assay", "type": "functional, organism-based", "outline": "as §2"}, "[10]": {"test_system": "Erwinia amylovora", "experiment": "Bactericidal activity against Erwinia amylovora 1501 at 2 to 20 times MIC after 9 hrs by time-kill assay", "type": "functional, organism-based", "outline": "as §2"}, "[11]": {"test_system": "Pseudomonas syringae", "experiment": "Bactericidal activity against Pseudomonas syringae pv. actinidiae 16027 at 20 times MIC up to 1 hr by time-kill assay", "type": "functional, organism-based", "outline": "as §2"}, "[12]": {"test_system": "Pseudomonas syringae", "experiment": "Bactericidal activity against Pseudomonas syringae pv. actinidiae 16027 at 4 times MIC up to 6 hrs by time-kill assay", "type": "functional, organism-based", "outline": "as §2"}, "[13]": {"test_system": "Pseudomonas syringae", "experiment": "Bactericidal activity against Pseudomonas syringae pv. actinidiae 16027 at 1 to 20 times MIC after 24 hrs by time-kill assay", "type": "functional, organism-based", "outline": "as §2"}, "[14]": {"test_system": "Pseudomonas aeruginosa", "experiment": "Bactericidal activity against Pseudomonas aeruginosa assessed as reduction in bacterial count at 2 to 4 times MIC after 24 hrs by time-kill assay relative to control", "type": "functional", "outline": "as §2"}, "[15]": {"test_system": "Pseudomonas aeruginosa", "experiment": "Bactericidal activity against Pseudomonas aeruginosa at 20 times MIC after 9 hrs by time-kill assay relative to control", "type": "functional, organism-based", "outline": "as §2"}, "[16]": {"test_system": "Pseudomonas aeruginosa", "experiment": "Bactericidal activity against Pseudomonas aeruginosa at 20 times MIC after 24 hrs by time-kill assay relative to control", "type": "functional, organism-based", "outline": "as §2"}, "[17]": {"test_system": "Staphylococcus aureus", "experiment": "Bactericidal activity against Staphylococcus aureus at 4 to 20 times MIC after 3 hrs by time-kill assay", "type": "functional, organism-based", "outline": "as §2"}, "[18]": {"test_system": "Staphylococcus aureus", "experiment": "Bactericidal activity against Staphylococcus aureus at 4 to 20 times MIC after 24 hrs by time-kill assay", "type": "functional, organism-based", "outline": "as §2"}, "[19]": {"test_system": "Staphylococcus aureus", "experiment": "Bactericidal activity against Staphylococcus aureus at 1 to 2 times MIC after 6 hrs by time-kill assay", "type": "functional, organism-based", "outline": "as §2"}, "[20]": {"test_system": "Pseudomonas syringae pv. actinidiae", "experiment": "Antimicrobial activity against Pseudomonas syringae pv. actinidiae 16027 preformed biofilms at 5 to 10 uM after 24 hrs", "type": "functional", "outline": "(§3)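 Psa16027 biofilms formed 48 h without peptide, then washed. 100 μL of peptide (1, 5 or 50 μM) in LB, or LB alone, added and incubated a further 24 h at 28 °C. Crystal violet staining followed, with A560 estimation of biofilm mass and microscopy.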"}, "[21]": {"test_system": "Staphylococcus aureus", "experiment": "Inhibition of Staphylococcus aureus biofilm formation at 10 to 25 uM after 48 hrs", "type": "functional, organism-based", "outline": "(§4)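 P. aeruginosa or S. aureus biofilms grown 48 h on coverslips in 12-well plates, with peptide added at inoculation at 5, 10, 25, 50 or 100 μM. Coverslips rinsed, dried at 50 °C and stained with BacLight (SYTO 9/propidium iodide) for 25 min in the dark at room temperature. Examined by fluorescence microscopy at 1000×.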"}, "[22]": {"test_system": "Pseudomonas syringae pv. actinidiae", "experiment": "Antimicrobial activity against Pseudomonas syringae pv. actinidiae 16027 preformed biofilms after 48 hrs by crystal violet staining-based microscopy", "type": "functional", "outline": "as §3"}, "[23]": {"test_system": "Pseudomonas aeruginosa", "experiment": "Inhibition of Pseudomonas aeruginosa biofilm formation at 10 to 50 uM after 48 hrs", "type": "functional, organism-based", "outline": "as §4"}, "[24]": {"test_system": "Pseudomonas aeruginosa", "experiment": "Antimicrobial activity against Pseudomonas aeruginosa preformed biofilms at 10 to 50 uM after 48 hrs", "type": "functional, organism-based", "outline": "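Biofilms preformed 48 h without peptide, then washed. Peptide at 10, 50 or 100 μM in LB added and incubated a further 24 h at 37 °C. Live/dead BacLight staining on coverslips, then fluorescence microscopy at 1000×.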"}, "[25]": {"test_system": "Staphylococcus aureus", "experiment": "Antimicrobial activity against Staphylococcus aureus preformed biofilms at 10 to 25 uM after 48 hrs", "type": "functional, organism-based"}, "[26]": {"test_system": "Pseudomonas aeruginosa", "experiment": "Antimicrobial activity against Pseudomonas aeruginosa assessed as outer membrane permeability at 0.5 to 100 uM measured after 1 min by N-phenylnaphthylamine uptake assay", "type": "functional, organism-based", "outline": "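Cells grown overnight in LB at 37 °C, then regrown to OD600 0.5, washed thrice and resuspended to OD600 0.5 in 10 mM phosphate buffer pH 7.0. Peptide (30 μL, 0.5–100 μM) added to 2.94 mL suspension, with NPN at 10 μM final. Fluorescence read at ex 350/em 420 nm, triplicate readings averaged.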"}, "[27]": {"test_system": "Pseudomonas aeruginosa", "experiment": "Antimicrobial activity against Pseudomonas aeruginosa assessed as perturbed cell membrane at 2 times MIC measured after 24 hrs by scanning electron microscopy", "type": "functional, organism-based", "outline": "(§5)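 Bacteria grown to OD600 0.3 in LB on glass slides for 24 h, then washed with 10 mM sodium phosphate pH 7.4. Treated 20 min with peptide in LB at twice the upper limit of its MIC, washed, and fixed in 4% glutaraldehyde 1 h. Dehydrated through graded ethanol, dried at 60 °C, platinum coated, and imaged by SEM at 10 kV.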"}, "[28]": {"test_system": "Staphylococcus aureus", "experiment": "Antimicrobial activity against Staphylococcus aureus assessed as perturbed cell membrane at 2 times MIC measured after 24 hrs by scanning electron microscopy", "type": "functional, organism-based", "outline": "as §5"}, "[29]": {"test_system": "Pseudomonas aeruginosa", "experiment": "Antimicrobial activity against Pseudomonas aeruginosa assessed as complete cell lysis at 2 times MIC […]", "type": "functional, organism-based"}, "[30]": {"experiment": "Hemolytic activity in mouse erythrocytes at 100 uM to 1 mM after 1 hr by spectrophotometry", "type": "ADME, cell-based, Erythrocyte", "conditions": "read-out: Activity", "outline": "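100 μL peptide (1 μM–1 mM in Tris buffer) plus 100 μL cells, incubated 1 h at 37 °C, triplicates. After centrifugation, supernatant A540 read. Percent hemolysis calculated relative to buffer (0%) and 0.1% Triton X-100 (100%) controls.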"}, "[31]": {"test_system": "Pseudomonas aeruginosa", "experiment": "Antimicrobial activity against Pseudomonas aeruginosa assessed as inner membrane permeability at 0.5 to 100 uM measured after 60 min by propidium iodide uptake assay"}}, "note": "The source made the active and inactive calls. The rule behind the calls is not given here. Non-standard residues stand in square brackets, D forms with d. Residues, ends and D or L forms follow the SMILES beside them. ξ: configuration not given here. *: point of attachment. Hexanoyl(4ξ-Me) = CCC(C)CCC(=O)*; dDab = NCC[C@@H](N)C(=O)O; Dab = NCC[C@H](N)C(=O)O", "data": [{"compound": "CCC(C)CCC(=O)N[C@H](CCN)C(=O)N[C@@H](CCN)C(=O)N[C@@H](CCN)C(=O)N[C@@H](CC(C)C)C(=O)N[C@H](Cc1ccccc1)C(=O)N[C@@H](CCN)C(=O)N[C@@H](CCN)C(=O)N[C@@H](CC(C)C)C(N)=O", "note": "(stereo partly drawn) ({Hexanoyl(4ξ-Me)}-[dDab][Dab][Dab]L[dF][Dab][Dab]L-NH2)", "values": [{"measurement": "MIC", "setting": "[1]", "result": 2.5, "unit": "µM"}, {"measurement": "MIC", "setting": "[2]", "result": 5, "unit": "µM"}, {"measurement": "MIC", "setting": "[3]", "result": 2.5, "unit": "µM"}, {"measurement": "Ratio", "setting": "[4]", "result": 2}, {"measurement": "Activity", "setting": "[5]", "result": "Dose-dependent effect"}, {"measurement": "Activity", "setting": "[6]", "result": "Dose-dependent effect"}, {"measurement": "Activity", "setting": "[7]", "result": "Dose-dependent effect"}, {"measurement": "Activity", "setting": "[8]", "result": ">3", "unit": "deltalog10CFU/ml"}, {"measurement": "Activity", "setting": "[9]", "result": "Active"}, {"measurement": "Activity", "setting": "[10]", "result": "Active"}, {"measurement": "Activity", "setting": "[11]", "result": "Active"}, {"measurement": "Activity", "setting": "[12]", "result": "Active"}, {"measurement": "Activity", "setting": "[13]", "result": "inactive"}, {"measurement": "Activity", "setting": "[14]", "result": ">2", "unit": "deltalog10CFU/ml"}, {"measurement": "Activity", "setting": "[15]", "result": "Active"}, {"measurement": "Activity", "setting": "[16]", "result": "Active"}, {"measurement": "Activity", "setting": "[17]", "result": "Active"}, {"measurement": "Activity", "setting": "[18]", "result": "Active"}, {"measurement": "Activity", "setting": "[19]", "result": "Active"}, {"measurement": "Activity", "setting": "[20]", "result": "Active"}, {"measurement": "inhibition", "setting": "[21]", "result": "Active"}, {"measurement": "Activity", "setting": "[22]", "result": "Active"}, {"measurement": "inhibition", "setting": "[23]", "result": "Active"}, {"measurement": "Activity", "setting": "[24]", "result": "Active"}, {"measurement": "Activity", "setting": "[25]", "result": "Active"}, {"measurement": "Activity", "setting": "[26]", "result": "Active"}, {"measurement": "Activity", "setting": "[27]", "result": "Active"}, {"measurement": "Activity", "setting": "[28]", "result": "Active"}, {"measurement": "Activity", "setting": "[29]", "result": "Active"}, {"measurement": "hemolysis at 1 h, 100 µM", "setting": "[30]", "result": 1.79, "unit": "%"}, {"measurement": "Activity", "setting": "[31]", "result": "Active"}]}]}
